According to ChEMBL document CHEMBL1131877, “Structure-activity relationship of short-chain sphingoid bases as inhibitors of sphingosine kinase” (Bioorg Med Chem Lett, 1999):

Tested on: HEK293
Assay: Inhibitory activity against sphingosine kinase expressed in HEK293 cells at 10 uM
Format: cell-based
Conditions: Homo sapiens
Method in brief: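 Sphingosine kinase from cytosolic fractions of HEK 293 cells transfected to overexpress the enzyme (0.125 μg). Substrate D-erythro-sphingosine 10 μM in Triton X-100 (0.25% final), with [³²P]ATP (10 μCi, 1 mM) and MgCl₂ 10 mM. Analogues tested at 10 μM. After 10 min at 37 °C, sphingosine-1-phosphate formation measured. Activity given as % of vehicle-only control; means ± S.D.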

With `N[C@@H](CO)[C@@H](O)/C=C/c1ccccc1` as the compound, how does the inhibition read?
The inhibition was 79%.

With `CCCCCCCCCCCCC/C=C/[C@@H](O)[C@H](CO)N(C)C` as the compound, how does the inhibition read?
Its inhibition is 47%.

For `CCCCCCCC(F)/C=C/[C@@H](N)CO` (stereo partly drawn), which inhibition is on record?
Its inhibition is 80%.

Which inhibition does the source give for `N[C@@H](CO)[C@@H](F)CCc1ccccc1` here?
Its inhibition is 62%.

`N[C@@H](CO)[C@@H](O)CCc1ccccc1` was tested. Which inhibition did it give?
Its inhibition is 72%.

Which inhibition does the source give for `CCCCCCC/C=C/[C@H](O)[C@@H](N)CO` here?
Its inhibition is 70%.

Which inhibition does the source give for `CCCCCCCCC[C@H](O)[C@@H](N)CO` here?
The inhibition was 50%.

`CCCCCCCCC[C@@H](O)[C@@H](N)CO` was tested. Which inhibition did it give?
Its inhibition is 48%.

With `CCCCCCC/C=C/[C@H](F)[C@@H](N)CO` as the compound, how does the inhibition read?
Its inhibition is 82%.

For `CCCCCCCCC[C@H](F)[C@@H](N)CO`, which inhibition is on record?
The inhibition was 68%.

For `N[C@@H](CO)[C@H](O)CCc1ccccc1`, which inhibition is on record?
Its inhibition is 59%.

Which inhibition does the source give for `N[C@@H](CO)[C@H](O)/C=C/c1ccccc1` here?
Its inhibition is 77%.

For `CCCCCCC/C=C/[C@@H](O)[C@@H](N)CO`, which inhibition is on record?
The inhibition was 69%.
